Source: ChEMBL document CHEMBL1641469, “New Hedgehog/GLI signaling inhibitors from Excoecaria agallocha” (Bioorg Med Chem Lett, 2011)
Activity calls are given as the source filed them. The calls are words filed in the database; no cut-off is given here.

Key:
[1] = Inhibition of human HH/Gli1-mediated transcriptional activity in tetracycline-treated human HaCaT cells treated after 12 hrs of tetracycline addition by luciferase reporter gene assay; format: cell-based
Procedure, shortened: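 HaCaT cells carrying a GLI1-driven luciferase construct, seeded at 2 × 10⁵ cells per well; compounds added 12 h after tetracycline induction; luciferase activity and cell viability read at the same time point.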

PANC-1 [2] = test: Cytotoxicity against human PANC1 cells after 24 hrs by FMCA method; format: functional, cell-based; conditions: PANC-1, 24 h
Procedure, shortened: (§1)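 Cells (PANC1, DU145, C3H10T1/2) exposed to compounds in 0.05% DMSO; viability measured, n = 3; IC50 values derived from concentration–response.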

DU-145 = test: Cytotoxicity against human DU145 cells after 24 hrs by FMCA method; format: functional, cell-based; conditions: DU-145, 24 h; procedure, shortened: as §1
[3] = Cytotoxicity against mouse C3H10T1/2 cells after 24 hrs by FMCA method; format: functional, cell-based; conditions: C3H 10T1/2, 24 h; procedure, shortened: as §1
PANC-1 [4] = test: Inhibition of human HH/Gli1-mediated expression of PTCH in human PANC1 cells by Western blot analysis; format: cell-based
Procedure, shortened: (§2)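 PANC1 cells treated, then full, cytosolic and nuclear fractions prepared; GLI1, PTCH and BCL2 protein levels assessed by Western blotting.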

PANC-1 [5] = test: Inhibition of human HH/Gli1-mediated expression of BCL-2 in human PANC1 cells by Western blot analysis; format: cell-based; procedure, shortened: as §2
PANC-1 [6] = test: Inhibition of human HH/Gli1-mediated induction of nuclear Gli1 level in human PANC1 cells at 1.6 uM by Western blot analysis; format: cell-based; procedure, shortened: as §2
PANC-1 [7] = test: Inhibition of human HH/Gli1-mediated PTCH mRNA expression in human PANC1 cells at 0.7 to 1.4 uM by RT-PCR analysis; format: cell-based
Procedure, shortened: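 PANC1 cells treated in 0.05% DMSO; Ptch mRNA quantified by RT-PCR with GAPDH as internal control; n = 3.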

PANC-1 [8] = test: Inhibition of human HH/Gli1-mediated PTCH mRNA expression in human PANC1 cells transfected with Smo siRNA at 0.7 to 1.4 uM by RT-PCR analysis; format: cell-based
Procedure, shortened: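 PANC1 cells transfected with Smo siRNA (non-targeting siRNA at same concentration as control), Smo depletion confirmed by Western blot; treated cells then assayed for Ptch mRNA by real-time quantitative RT-PCR.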

[9] = Homo sapiens, HaCaT, 12 h, read-out: IC50

C[C@@H]1O[C@@H](OC[C@H]2O[C@@H](Oc3c(-c4ccc(O)c(O)c4)oc4cc(O)cc(O)c4c3=O)[C@H](O)[C@@H](O)[C@@H]2O)[C@H](O)[C@H](O)[C@H]1O [RUTIN]
IC50 ([1]; hacat): Not Active

CC(=O)O[C@H]1[C@H](Oc2c(-c3ccc(O)cc3)oc3cc(O)cc(O)c3c2=O)O[C@@H](C)[C@H](O)[C@H]1O
IC50 ([1]; hacat): Not Active

CO[C@@H]1[C@@H](O)[C@H](C)O[C@@H](Oc2c(-c3ccc(O)c(O)c3)oc3cc(O)cc(O)c3c2=O)[C@@H]1O
IC50 [1, 9]: 500 nM | IC50 (PANC-1 [2]): 700 nM | IC50 (DU-145): 800 nM | IC50 [3]: > 100000 nM | inhibition (PANC-1 [4]): Dose-dependent effect | inhibition (PANC-1 [5]): Dose-dependent effect | inhibition (PANC-1 [6]): Active | inhibition (PANC-1 [7]): Active | inhibition (PANC-1 [8]): Active

C[C@@H]1O[C@@H](Oc2c(-c3ccc(O)cc3)oc3cc(O)cc(O)c3c2=O)[C@H](O)[C@H](O)[C@H]1O [AFZELIN]
IC50 ([1]; hacat): Not Active

C[C@@H]1O[C@@H](Oc2c(-c3ccc(O)c(O)c3)oc3cc(O)cc(O)c3c2=O)[C@H](O)[C@H](O)[C@H]1O [QUERCITRIN]
IC50 ([1]; hacat): Not Active

O=c1c(O[C@@H]2O[C@@H](CO)[C@H](O)[C@H]2O)c(-c2ccc(O)cc2)oc2cc(O)cc(O)c12 [JUGLANIN]
IC50 [1, 9]: 2000 nM | IC50 (PANC-1 [2]): 1800 nM | IC50 (DU-145): 2400 nM | IC50 [3]: > 100000 nM

CO[C@@H]1[C@@H](O)[C@H](C)O[C@@H](OC[C@@]2(O)CO[C@@H](Oc3c(-c4ccc(O)c(O)c4)oc4cc(O)cc(O)c4c3=O)[C@@H]2O)[C@@H]1O
IC50 [1, 9]: 19100 nM | IC50 (PANC-1 [2]): 20000 nM | IC50 (DU-145): 22000 nM | IC50 [3]: > 100000 nM

COc1ccc(-c2oc3cc(O)cc(O)c3c(=O)c2O[C@@H]2O[C@@H](C)[C@H](O)[C@@H](O)[C@H]2O)cc1
IC50 ([1]; hacat): Not Active
